In ChEMBL document CHEMBL4422612, “Small Molecule Inhibitor that Stabilizes the Autoinhibited Conformation of the Oncogenic Tyrosine Phosphatase SHP2” (J Med Chem, 2019):
Positions count from the first letter of the chain named. The source made the active and inactive calls. The calls are words filed in the database; no cut-off is given here.

Tests used:
[1] = biological target: T1, Tyrosine-protein phosphatase non-receptor type 11 (Homo sapiens) (UniProt Q06124); assay: Binding affinity to full length wild type GST-tagged SHP2 (unknown origin) luminescence spectrometry-based quenching assay
T1 sequence (whole entry): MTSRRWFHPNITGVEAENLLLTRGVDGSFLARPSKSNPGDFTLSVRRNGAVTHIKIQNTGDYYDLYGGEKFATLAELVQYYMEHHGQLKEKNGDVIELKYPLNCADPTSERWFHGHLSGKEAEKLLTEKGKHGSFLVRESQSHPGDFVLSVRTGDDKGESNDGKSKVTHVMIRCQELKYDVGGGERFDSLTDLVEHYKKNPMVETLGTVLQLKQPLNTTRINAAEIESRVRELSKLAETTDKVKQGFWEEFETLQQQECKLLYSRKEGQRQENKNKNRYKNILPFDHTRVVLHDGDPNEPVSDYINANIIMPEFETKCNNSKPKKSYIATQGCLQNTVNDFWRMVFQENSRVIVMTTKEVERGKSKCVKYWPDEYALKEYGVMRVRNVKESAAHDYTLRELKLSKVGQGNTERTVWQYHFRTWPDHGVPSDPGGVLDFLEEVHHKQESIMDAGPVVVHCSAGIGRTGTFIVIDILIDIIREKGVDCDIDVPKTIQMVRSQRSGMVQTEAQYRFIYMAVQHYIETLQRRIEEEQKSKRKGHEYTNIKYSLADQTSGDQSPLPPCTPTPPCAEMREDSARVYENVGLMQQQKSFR
Method in brief: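 Intrinsic fluorescence quenching of full-length WT GST-SHP2 held at 3.0 µM in 20 mM Tris-HCl pH 7.5 while compound concentration is increased. Excitation 295 nm, emission 360–500 nm. Compound-alone fluorescence subtracted; intensities are relative. Triplicates shown from one of three repeats.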

[2] = biological target: T2, Tyrosine-protein phosphatase non-receptor type 11 (Mus musculus) (UniProt P35235); assay: Inhibition of SHP2 in mouse Ba/F3 cells assessed as reduction in IL3-stimulated AKT phosphorylation pretreated for 4 hrs followed by IL3 stimulation and measured after 5 to 60 mins by Western blot analysis; format: cell-based
T2 sequence (whole entry): T1 sequence (whole entry) with M450V, A550V, K590R
Method in brief: (§1)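 Ba/F3 cells starved overnight in serum- and cytokine-free RPMI1640. Treated with 20 µM compound for 4 h, then IL-3 (2 ng/mL) for the indicated times. RIPA lysates (50 µg) immunoblotted for p-Erk, p-Akt, p-Jak2 and p-Stat5, then reprobed for total proteins. Representative of three experiments.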

[3] = biological target: T2, Tyrosine-protein phosphatase non-receptor type 11 (Mus musculus); assay: Inhibition of SHP2 in mouse Ba/F3 cells assessed as reduction in IL3-stimulated JAK2 phosphorylation pretreated for 4 hrs followed by IL3 stimulation and measured after 5 to 60 mins by Western blot analysis; format: cell-based; method in brief: as §1
[4] = system: T3, Tyrosine-protein phosphatase non-receptor type 11 (Mus musculus), P35235 [E76K]; assay: Inhibition of PTPN11 E76K mutant in mouse embryonic fibroblasts assessed as inhibition of cell growth at 6 uM after 24 to 72 hrs by cell proliferation-based assay
T3 sequence (whole entry): T1 sequence (whole entry) with E76K, M450V, A550V, K590R
Method in brief: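 Ptpn11 E76K/+ and Ptpn11 +/+ MEFs treated with 6 µM compound; cell number read by One Solution proliferation assay. Triplicates from one of three experiments.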

[5] = system: NCI-H661; assay: Growth inhibition of human NCI-H661 cells after 48 hrs by cell proliferation-based assay; format: functional
Method in brief: (§2)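 H661 (PTPN11 N58S/+) and H596 (WT PTPN11) lung cancer cells exposed to a concentration series for 48 h, DMSO as control. Cell number measured by One Solution proliferation assay. Triplicates from one of three repeated experiments.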

[6] = system: NCI-H596; assay: Growth inhibition of human NCI-H596 cells after 48 hrs by cell proliferation-based assay; format: functional; method in brief: as §2
[7] = biological target: T1, Tyrosine-protein phosphatase non-receptor type 11 (Homo sapiens); assay: Inhibition of human wild-type full length SHP2 at 20 uM using H-Glu-Phe-pTyr-Ala-Glu-Val-Gly-Arg-Ser-ProPro-Asp-Pro-Ala-Lys as substrate in presence of 0.001% Triton X
Method in brief: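 Full-length SHP2 or SHP1 (0.1 µg) preincubated with compound 30 min at room temperature in 25 mM Tris-HCl pH 7.4, 50 mM NaCl, 5 mM DTT, 2.5 mM EDTA. Phospho-peptide substrate added to 50 µM final; 30 min at 30 °C. Released phosphate read by Malachite Green at OD620. IC50 from six concentrations; three experiments.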

[8] = biological target: T1, Tyrosine-protein phosphatase non-receptor type 11 (Homo sapiens); assay: Inhibition of human wild-type full length SHP2 at 20 uM using H-Glu-Phe-pTyr-Ala-Glu-Val-Gly-Arg-Ser-ProPro-Asp-Pro-Ala-Lys as substrate in presence of 0.001% Triton X

- Activity [1]: Dose-dependent effect
- inhibition [2]: Dose-dependent effect
- inhibition [3]: Dose-dependent effect
- growth inhibition (GI) [4]: Active
- inhibition [7]: Active
- inhibition [8]: Active
SMILES: CCOc1cc(O)c(C(=O)/C=C/c2ccc(Cl)cc2Cl)cc1CN1CCC=C(n2c(=O)[nH]c3ccccc32)C1
- growth inhibition (GI) [5]: Dose-dependent effect
- growth inhibition (GI) [6]: Dose-dependent effect
